The subject of assay [1] is Mycobacterium tuberculosis. Description: Antitubercular activity against Mycobacterium tuberculosis H37Rv by radiometric method. It is filed as functional. The method, boiled down:
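M. tuberculosis H37Rv (ATCC […], drug-susceptible) tested by the radiometric BACTEC method. MIC was judged from ΔGI against a control vial inoculated at 10⁻² dilution. MBC was also determined. Highest concentration tested was 620.0 µg/mL.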

Assay [2] relates to Mycobacterium tuberculosis. Nature of the assay: Antitubercular activity against Mycobacterium tuberculosis H37Rv infected in human U937 cells by radiometric method. It is filed as functional, U-937.
In assay [3] the test system is Mycolicibacterium smegmatis. Description: Antibacterial activity against Mycobacterium smegmatis MC2 155 by microplate dilution method. The conditions noted are these: str. MC2 155. In kind it is functional. In short, it runs like this: (§1)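 M. smegmatis MC2 155 tested by microplate broth dilution. Highest concentration tested was 620.0 µg/mL. Read-out was MIC, and MBC where determined.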

Assay [4] relates to U-937. Nature of the assay: Cytotoxicity against human U937 cells. In kind it is cell-based.
Assay [5] concerns the target Mycothione reductase (Mycobacterium tuberculosis) (UniProt P9WHH3). Description: Inhibition of Mycobacterium tuberculosis mycothiol disulfide reductase assessed as NADPH oxidation at 800 uM by Ellmans reagent method. The method, boiled down: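 M. tuberculosis mycothiol disulfide reductase (NADPH-dependent) used with the mycothiol analogue BnOMSH as substrate. Activity was followed as the increase in absorbance at […] from reduction of Ellman's reagent by the BnOMSH formed.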
Background: In Ellman's method for cholinesterases, released thiocholine reacts with DTNB.

Assay [6] relates to Mycobacterium tuberculosis. Description: Antitubercular activity against Mycobacterium tuberculosis H37Rv infected in human U937 cells at MBC by radiometric method. It is filed as functional, U-937.
For assay [7], the system named is Mycolicibacterium smegmatis. Description: Antibacterial activity against Mycobacterium smegmatis MC2 155 at 620 ug/ml by microplate dilution method. The conditions noted are these: str. MC2 155. It is filed as functional, organism-based. In short, it runs like this:
as §1

Values after ≈ are worked out from the molar mass of the structure shown. Active and inactive are the calls of the source.

Sequence of Mycothione reductase (Mycobacterium tuberculosis) (P9WHH3 whole entry): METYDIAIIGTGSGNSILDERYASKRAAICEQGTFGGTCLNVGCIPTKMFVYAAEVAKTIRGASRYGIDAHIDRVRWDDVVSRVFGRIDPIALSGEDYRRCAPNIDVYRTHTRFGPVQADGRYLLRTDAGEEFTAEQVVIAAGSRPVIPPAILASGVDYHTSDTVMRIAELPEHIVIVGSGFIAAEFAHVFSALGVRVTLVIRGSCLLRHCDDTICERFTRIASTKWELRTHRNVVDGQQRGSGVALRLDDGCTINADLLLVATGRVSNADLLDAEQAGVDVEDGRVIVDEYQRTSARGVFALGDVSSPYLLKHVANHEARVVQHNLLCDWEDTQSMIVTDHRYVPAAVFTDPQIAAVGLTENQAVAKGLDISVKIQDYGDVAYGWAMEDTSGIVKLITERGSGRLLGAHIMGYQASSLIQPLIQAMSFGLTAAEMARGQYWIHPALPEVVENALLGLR

As for `NNC(=O)c1ccncc1` [ISONIAZID], the MIC (commonly the smallest concentration in the dilution series that meets the test's criterion for growth inhibition) in assay [1] stood at 1.4 µM (≈ 0.192 µg/mL); in assay [2], 2.9 µM (≈ 0.398 µg/mL).
In the case of `O=C(O)c1cn(C2CC2)c2cc(N3CCNCC3)c(F)cc2c1=O` [CIPROFLOXACIN], in assay [3], the minimal bactericidal concentration (MBC) (commonly the lowest tested concentration that kills the bacteria rather than only halting them) was 2.2 µM (≈ 0.729 µg/mL) and 1.5 µM (≈ 0.497 µg/mL) was the least that counted as inhibitory (MIC).
Turning to `O=C(/C=C/c1ccccc1)c1ccc(O)cc1O` [2',4'-DIHYDROXYCHALCONE], the minimal inhibitory concentration (MIC) in assay [1] was 195 µM (≈ 46.9 µg/mL); in assay [3], 469 µM (≈ 113 µg/mL); in assay [2], 195 µM (≈ 46.9 µg/mL). The MBC in assay [3] came to 234 µM (≈ 56.3 µg/mL); in assay [2] it was 416 µM (≈ 100 µg/mL). It took 80.2 µM to reach half-maximal inhibition in assay [4] (IC50). The inhibition result in assay [5] was “inactive”. In assay [6], the “inhibition (INH)” value was 99.5%.
On to `COc1cccc2c1C(=O)c1c(O)c3c(c(O)c1C2=O)C[C@@](O)(C(=O)CO)C[C@@H]3O[C@H]1C[C@H](N)[C@H](O)[C@H](C)O1` [DOXORUBICIN], for which, in assay [4], 1.1 µM corresponded to half-maximal inhibition (IC50).
Consider `COc1c(O)ccc(C(=O)/C=C/c2cccc(O)c2)c1O`, for which the concentration for half-maximal inhibition (IC50) (in general, the point on the concentration scale where inhibition reaches its midpoint) in assay [4] amounted to 333 µM.
For the compound `O=C(/C=C/c1cccc(O)c1)c1ccc(O)cc1O`, the minimal inhibitory concentration (MIC) in assay [1] came out at 417 µM (≈ 107 µg/mL); in assay [2] it was 184 µM (≈ 47.1 µg/mL). Also, the MIC result in assay [7] is “inactive”. Also, half-maximal inhibition in assay [4] (IC50) required 415 µM. Besides, the inhibition entry in assay [5] is “inactive”. Also, in assay [6], the “inhibition (INH)” value amounted to 99.5%. In assay [2], this compound yielded an MBC of 368 µM (≈ 94.2 µg/mL).
Turning to `O=C1C[C@@H](c2ccccc2O)Oc2cc(O)cc(O)c21`, the MIC in assay [1] was determined as 368 µM (≈ 100 µg/mL); in assay [3] it was 110 µM (≈ 30 µg/mL); in assay [2] it was 368 µM (≈ 100 µg/mL). Also, the results for the minimum bactericidal concentration (MBC) in assay [3] and in assay [2] were 441 µM (≈ 120 µg/mL) and 735 µM (≈ 200 µg/mL), respectively. The compound also had an IC50 in assay [4] of 110 µM. In addition, in assay [5], the inhibition result is “inactive”. Moreover, the “inhibition (INH)” value in assay [6] is on record as 99.5%.
